# Measurements as given in ChEMBL document CHEMBL3232734, “Nitric oxide (NO) releasing poly ADP-ribose polymerase 1 (PARP-1) inhibitors targeted to glutathione S-transferase P1-overexpressing cancer cells” (J Med Chem, 2014).
# Activity calls are given as the source filed them. The rule behind the calls is not given here.
# Assays:
# Tumour [1] = assay: Drug metabolism in tumor of NCr nu/nu athymic mouse xenografted with human A549 cells assessed as metabolite formation at 92 umol/kg, iv administered two times a week for 4 weeks; type: ADME, organism-based, Neoplasm; settings: in vivo, 672 h
# Procedure, shortened: (§1)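 A549 cells (RPMI 1640 + 10% FBS, ≤4 passages) harvested at 70–80% confluence, 5 × 10^6 cells in PBS implanted s.c.; at ~3 mm × 3 mm tumors, mice randomized into groups of 12. Tail-vein injection at 92 μmol/kg in 20 μL DMSO, twice weekly for 4 weeks; saline or DMSO controls. Tumors caliper-measured twice weekly, volume = π/2 × L × W². Tumors resected at end, frozen, extracted for metabolite analysis by LC/MS.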
# A549 [2] = assay: Induction of apoptosis in human A549 cells assessed as cleaved caspase 7 level by immunoblot analysis; type: functional, cell-based
# Procedure, shortened: (§2)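 A549 cells treated with compound, lysed and immunoblotted for cleaved caspase 8, caspases 3 and 7, and PARP (full-length and cleaved). Caspase 8 was read within 6 h at 1 μM. Representative of at least three independent experiments.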
# A549 [3] = assay: Induction of apoptosis in human A549 cells assessed as cleaved PARP level after 8 hrs by immunoblot analysis; type: functional, cell-based; procedure, shortened: as §2
# Mus musculus = assay: Systemic toxicity in NCr nu/nu athymic mouse xenografted with human A549 cells assessed as body weight at 92 umol/kg, iv administered two times a week for 4 weeks (reference value: 25.0 +/-0.78 gms); type: organism-based; settings: in vivo, 672 h
# [4] = target: Poly [ADP-ribose] polymerase 1 (Homo sapiens, UniProt P09874); assay: Inhibition of PARP-1 (unknown origin) assessed as incorporation of biotinylated poly ADP-ribose onto histone proteins at 0.1 to 1000 nM by colorimetric analysis in presence of GSH and GSTP1
# Procedure, shortened: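 PARP activity measured with a colorimetric histone biotinylated poly(ADP-ribose) incorporation kit. GSH (4 mM) with or without 40 nM GSTP1 in PBS pH 7.4 was preincubated 10 min at 37 °C. Reaction started by adding prodrug (10 μM substrate) and ran a further 10 min; absorbance read at 450 nm. Inhibitors tested over 0.01 nM–1 μM.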
# [5] = target: Eukaryotic translation initiation factor 2 subunit 1 (Homo sapiens) (UniProt P05198); assay: Induction of eIF2-alpha phosphorylation in human A549 cells by immunoblot analysis; type: cell-based
# A549 [6] = assay: Induction of apoptosis in human A549 cells assessed as cleaved caspase 8 level at 1 uM within 6 hrs after drug treatment by immunoblot analysis; type: functional, cell-based; procedure, shortened: as §2
# [7] = Prodrug activation assessed as GSH reactivity in aqueous phosphate buffer at pH 7.4 by UV-Visible spectrophotometer analysis; type: physicochemical
# Procedure, shortened: (§3)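 UV–vis kinetics at 37 °C in 0.1 M phosphate buffer, pH 7.4, with 50 μM DTPA and 4 mM GSH, with or without 40 nM recombinant GSTP1 or GSTA1. Substrate (typically 10 μM) added after thermal equilibration. Ratios are k with enzyme over k with GSH alone.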
# [8] = target: Glutathione S-transferase P (Homo sapiens, UniProt P09211); assay: Ratio of prodrug activation in presence of GSH and recombinant GSTP1 (unknown origin) to prodrug activation in presence of GSH by UV-Visible spectrophotometry
# Procedure, shortened: as §3, with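 “equilibration. Absorbance followed at 302 nm; first-order rate from an exponential fit.” for “equilibration.”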
# U-937 = assay: Drug metabolism in human U937 cells assessed as nitric oxide release at 5 uM by LC/MS/MS analysis in presence of GSH/GSTP1; settings: u-937, 5 µM
# [9] = target: T1, MAP kinase p38 (Homo sapiens) (UniProt O15264+Q15759+Q16539+P53778); assay: Induction of p38 phosphorylation in human A549 cells after 8 hrs by immunoblot analysis; type: cell-based
# Procedure, shortened: (§4)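 A549 cells treated with compound and p38 phosphorylation followed by immunoblot from 15 min to 8 h after the start of treatment. At least three independent experiments.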
# A549 [10] = assay: Induction of endoplasmic reticulum stress in human A549 cells assessed as protein glutathionylation after 8 hrs by immunoblot analysis; type: functional, cell-based
# A549 [11] = assay: Anticancer activity against human A549 cells assessed as reduction in number of colonies at 1 uM in presence of 3 nM proteasome inhibitor bortezomib by colony forming assay; type: functional, cell-based
# Procedure, shortened: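 A549 colony forming assay after combined treatment with the proteasome inhibitor bortezomib.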
# A549 [12] = assay: Induction of endoplasmic reticulum stress in human A549 cells assessed as upregulation of ATF4 protein expression by immunoblot analysis; type: functional, cell-based
# Tumour [13] = assay: Drug uptake in tumor of NCr nu/nu athymic mouse xenografted with human A549 cells at 92 umol/kg, iv administered two times a week for 4 weeks; type: ADME, organism-based, Neoplasm; settings: in vivo, 672 h; procedure, shortened: as §1
# [14] = target: T2, Glutathione S-transferase A1 (Homo sapiens, UniProt P08263); assay: Ratio of prodrug activation in presence of GSH and recombinant GSTA1 (unknown origin) to prodrug activation in presence of GSH by UV-Visible spectrophotometry
# T2 sequence (P08263 whole entry): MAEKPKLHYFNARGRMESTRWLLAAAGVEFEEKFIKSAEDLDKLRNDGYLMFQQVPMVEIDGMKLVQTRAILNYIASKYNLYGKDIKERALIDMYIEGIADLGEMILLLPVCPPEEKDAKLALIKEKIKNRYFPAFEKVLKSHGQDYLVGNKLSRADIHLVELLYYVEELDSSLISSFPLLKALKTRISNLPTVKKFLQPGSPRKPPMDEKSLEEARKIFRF
# Procedure, shortened: as §3, with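 “equilibration. Absorbance followed at 302 nm; first-order rate from an exponential fit.” for “equilibration.”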
# A549 [15] = assay: Induction of apoptosis in human A549 cells assessed as cleaved PARP level by immunoblot analysis; type: functional, cell-based; procedure, shortened: as §2
# A549 [16] = assay: Drug metabolism in human A549 cells assessed as nitric oxide release at 10 uM by LC/MS/MS analysis in presence of GSH/GSTP1; type: ADME, cell-based; settings: a549, 10 µM
# Procedure, shortened: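 A549 cells were plated in 75 cm2 flasks and grown overnight at 37 °C, then treated with 10 μM compound for varying times up to 1 h. Cells were lysed in 10 mM HCl/acetonitrile, 5-sulfosalicylic acid was added, and the precipitate was spun off at 12000g for 15 min. Supernatant was filtered and metabolites were identified by positive-ion LC/MS/MS (Q-TOF, C18, water/acetonitrile/0.1% formic acid gradient).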
# [17] = target: T1, MAP kinase p38 (Homo sapiens); assay: Induction of p38 phosphorylation in human A549 cells within 15 mins after drug treatment by immunoblot analysis; type: cell-based; procedure, shortened: as §4
# A549 [18] = assay: Induction of endoplasmic reticulum stress in human A549 cells assessed as upregulation of BiP protein expression by immunoblot analysis; type: functional, cell-based
# A549 [19] = assay: Anticancer activity against human A549 cells xenografted in NCr nu/nu athymic mouse assessed as reduction of tumor growth at 92 umol/kg, iv administered two times a week for 4 weeks; type: functional, organism-based; procedure, shortened: as §1
# A549 [20] = assay: Induction of apoptosis in human A549 cells assessed as cleaved caspase 3 level by immunoblot analysis; type: functional, cell-based; procedure, shortened: as §2
# A549 [21] = assay: Induction of endoplasmic reticulum stress in human A549 cells assessed as protein glutathionylation measured within 1 hr post-drug treatment by immunoblot analysis; type: functional, cell-based
# A549 [22] = assay: Induction of endoplasmic reticulum stress in human A549 cells assessed as upregulation of CHOP protein expression by immunoblot analysis; type: functional, cell-based
# Glutathione S-transferase P, sequence (P09211 whole entry): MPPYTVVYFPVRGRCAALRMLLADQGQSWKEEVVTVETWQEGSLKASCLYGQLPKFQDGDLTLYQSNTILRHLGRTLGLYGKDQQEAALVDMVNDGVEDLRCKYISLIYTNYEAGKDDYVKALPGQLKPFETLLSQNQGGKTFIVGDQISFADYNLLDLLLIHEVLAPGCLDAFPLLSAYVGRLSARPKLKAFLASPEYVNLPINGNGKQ
# Eukaryotic translation initiation factor 2 subunit 1 (Homo sapiens), sequence (P05198 whole entry): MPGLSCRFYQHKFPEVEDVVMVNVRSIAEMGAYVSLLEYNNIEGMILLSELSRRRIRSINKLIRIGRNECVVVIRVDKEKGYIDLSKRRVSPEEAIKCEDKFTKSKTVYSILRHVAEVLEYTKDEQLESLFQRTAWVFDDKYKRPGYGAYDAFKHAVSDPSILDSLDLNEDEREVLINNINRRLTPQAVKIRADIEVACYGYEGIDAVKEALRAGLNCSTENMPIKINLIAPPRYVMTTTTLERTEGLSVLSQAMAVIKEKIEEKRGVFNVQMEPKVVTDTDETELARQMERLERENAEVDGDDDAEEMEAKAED
# Poly [ADP-ribose] polymerase 1, sequence (P09874 whole entry): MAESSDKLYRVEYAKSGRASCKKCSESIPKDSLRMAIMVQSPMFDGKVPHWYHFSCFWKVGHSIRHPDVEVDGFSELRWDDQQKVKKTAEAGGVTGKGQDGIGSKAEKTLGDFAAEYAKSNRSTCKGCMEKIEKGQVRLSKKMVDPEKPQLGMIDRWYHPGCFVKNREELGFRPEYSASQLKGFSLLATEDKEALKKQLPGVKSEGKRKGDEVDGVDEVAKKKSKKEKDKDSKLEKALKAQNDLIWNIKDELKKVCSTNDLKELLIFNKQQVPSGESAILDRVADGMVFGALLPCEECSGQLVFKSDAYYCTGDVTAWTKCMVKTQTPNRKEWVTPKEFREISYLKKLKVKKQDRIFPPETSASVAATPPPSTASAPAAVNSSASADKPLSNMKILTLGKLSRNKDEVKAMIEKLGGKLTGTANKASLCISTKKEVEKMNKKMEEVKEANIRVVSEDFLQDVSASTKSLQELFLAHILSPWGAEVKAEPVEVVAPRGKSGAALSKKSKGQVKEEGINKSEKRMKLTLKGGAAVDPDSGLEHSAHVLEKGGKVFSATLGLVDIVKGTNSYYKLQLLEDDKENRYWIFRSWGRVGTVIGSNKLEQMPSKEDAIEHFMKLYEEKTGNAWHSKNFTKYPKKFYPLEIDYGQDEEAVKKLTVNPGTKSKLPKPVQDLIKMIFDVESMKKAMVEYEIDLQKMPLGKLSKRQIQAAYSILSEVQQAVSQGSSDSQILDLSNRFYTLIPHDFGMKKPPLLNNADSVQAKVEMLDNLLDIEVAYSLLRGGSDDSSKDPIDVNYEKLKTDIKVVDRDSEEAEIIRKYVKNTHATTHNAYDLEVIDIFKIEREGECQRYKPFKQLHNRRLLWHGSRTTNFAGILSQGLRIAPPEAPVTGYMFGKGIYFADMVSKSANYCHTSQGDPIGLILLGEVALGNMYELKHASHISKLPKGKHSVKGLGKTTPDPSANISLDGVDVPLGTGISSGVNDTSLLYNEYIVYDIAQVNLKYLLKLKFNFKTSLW
compound,measurement,setting,value
CN(C)/[N+]([O-])=N\Oc1cc(O/N=[N+](\[O-])N2CCN(C(=O)c3cc(Cc4n[nH]c(=O)c5ccccc45)ccc3F)CC2)c([N+](=O)[O-])cc1[N+](=O)[O-],Drug metabolism,Tumour [1],metabolite_detected
same,Activity,A549 [2],Active
same,Activity,A549 [3],Active
same,Activity,Mus musculus,25.3 g
same,inhibition,[4],Active
same,Activity,[5],Active
same,Activity,A549 [6],Active
same,t1/2,[7],16 min
same,Ratio,[8],13.3
same,Drug metabolism,U-937,metabolite_detected
same,Activity,[9],Active
same,Activity,A549 [10],inactive
same,inhibition,A549 [11],Active
same,Activity,A549 [12],Active
same,Drug uptake,Tumour [13],Active
same,Ratio,[14],9.2
same,Activity,A549 [15],Active
same,Drug metabolism,A549 [16],metabolite_detected
same,Activity,[17],Active
same,Activity,A549 [18],Active
same,growth inhibition (GI),A549 [19],Active
same,Activity,A549 [20],Active
same,Activity,A549 [21],Active
same,Activity,A549 [22],Active
